Results published in ChEMBL document CHEMBL4831535, “Reducing the Toxicity of Designer Aminoglycosides as Nonsense Mutation Readthrough Agents for Therapeutic Targets” (ACS Med Chem Lett, 2021).
Calls of active or inactive are those of the source. The rule behind the calls is not given here.

What was measured:
Assay type in all cases: cell-based
[1] = system: Premature termination codon; assay: Induction of read through activity at TP53 R213X mutant premature termination codon in human DMS-114 cells assessed as increase in production of full length p53 at up to 500 ug/ml measured after 48 hrs by capillary electrophoresis western analysis; conditions: dose microg/ml <=500, time 48.0 hrs
How it was run: (§1)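 DMS-114 cells exposed to a range of concentrations for 48 h. Full-length and truncated p53 measured by capillary electrophoresis western analysis, with vinculin as loading control. Full-length p53 expressed as a normalized percent amount.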

DMS-114 [2] = assay: Cytotoxicity against human DMS-114 cells assessed as reduction in cell viability at up tp 500 ug/ml; conditions: dose 500 µg/ml
[3] = system: Premature termination codon; assay: Induction of read through activity at TP53 R213X mutant premature termination codon in human DMS-114 cells assessed as increase in production of full length p53 at 500 ug/ml measured after 48 hrs by capillary electrophoresis western analysis relative to control; conditions: dose 500.0 µg/ml; how it was run: as §1
[4] = system: Premature termination codon; assay: Induction of read through activity at TP53 R213X mutant premature termination codon in human DMS-114 cells assessed as increase in production of full length p53 at 125 ug/ml measured after 48 hrs by capillary electrophoresis western analysis; conditions: dose 125.0 µg/ml; how it was run: as §1
Fibroblast [5] = assay: Cytotoxicity against human fibroblast assessed as reduction in cell viability at up to 0.5 mg/ml measured after 48 hrs by fluorescent live-cell promega ApoLive-glo multiplex assay
How it was run: (§2)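 Wild-type fibroblasts exposed to a range of concentrations for 48 h. Cell viability read out with the ApoLive-Glo Multiplex Assay.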

[6] = system: Premature termination codon; assay: Induction of read through activity at TP53 R213X mutant premature termination codon in human DMS-114 cells assessed as expression of full length p53 levels at 62 ug/ml measured after 48 hrs by capillary electrophoresis western analysis; conditions: dose 62.0 µg/ml; how it was run: as §1
DMS-114 [7] = assay: Cytotoxicity against human DMS-114 cells assessed as reduction in cell viability at up to 62 ug/ml; conditions: dose <=62 µg/ml
Fibroblast [8] = assay: Cytotoxicity against human fibroblast assessed as reduction in cell viability at 1 mg/ml measured after 48 hrs by fluorescent live-cell promega ApoLive-glo multiplex assay relative to control; how it was run: as §2
DMS-114 [9] = assay: Cytotoxicity against human DMS-114 cells assessed as reduction in cell viability at 125 ug/ml; conditions: dose 125 µg/ml
[10] = system: Premature termination codon; assay: Induction of read through activity at TP53 R213X mutant premature termination codon in human DMS-114 cells assessed as increase in production of full length p53 at 31 to 250 ug/ml measured after 48 hrs by capillary electrophoresis western analysis; conditions: dose 31-250 µg/ml; how it was run: as §1

Structure (SMILES)	Activity [1]	Activity (DMS-114 [2])	Activity (Fibroblast [5])	Activity (Fibroblast [8]) [%]	also measured
C[C@H](N)[C@H]1O[C@@H](O[C@@H]2[C@@H](O)[C@H](N)C[C@H](N)[C@H]2O[C@H]2O[C@H]([C@H](C)O)[C@@H](O)[C@H](O)[C@H]2O)[C@H](O)[C@@H]1O	inactive	Non-Toxic			
C[C@H](N)[C@H]1O[C@@H](O[C@@H]2[C@@H](O)[C@H](N)C[C@H](N)[C@H]2O[C@H]2O[C@H]([C@@H](C)O)[C@@H](O)[C@H](O)[C@H]2O)[C@H](O)[C@@H]1O		Non-Toxic	Non-Toxic		Activity [3]: 18%; Activity [4]: Active
C[C@H](N)[C@H]1O[C@@H](O[C@@H]2[C@@H](O)[C@H](N)C[C@H](N)[C@@H]2O[C@H]2O[C@H]([C@@H](C)O)[C@@H](O)[C@H](O)[C@H]2N)[C@H](O)[C@@H]1O				50	Activity [6]: Active; Activity (DMS-114 [7]): Non-Toxic; Activity (DMS-114 [9]): Toxic
C[C@H](N)[C@H]1O[C@@H](O[C@@H]2[C@@H](O)[C@H](N)C[C@H](N)[C@H]2O[C@H]2O[C@H]([C@@H](C)N)[C@@H](O)[C@H](O)[C@H]2O)[C@H](O)[C@@H]1O	inactive				
C[C@H](N)[C@H]1O[C@@H](O[C@@H]2[C@@H](O)[C@H](N)C[C@H](N)[C@H]2O[C@H]2O[C@H]([C@H](O)CO)[C@@H](O)[C@H](O)[C@H]2O)[C@H](O)[C@@H]1O		Non-Toxic	Non-Toxic	15	Activity [10]: Active
